ChEMBL document CHEMBL3351657, “γ-Hydroxyethyl piperidine iminosugar and N-alkylated derivatives: a study of their activity as glycosidase inhibitors and as immunosuppressive agents” (Bioorg Med Chem, 2014)
pIC50: −log10 of the molar value.

Columns and labels:
[1] = Inhibition of alpha-glucosidase (unknown origin) using p-nitrophenyl-alpha-D-glucopyranoside substrate incubated for 10 mins by UV spectrophotometry; details: for pIC50: read-out: IC50
Outline: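 α-Glucosidase (0.1 unit/ml) preincubated with compound 1 h at 37 °C. Reaction started with 10 mM p-nitrophenyl substrate in 100 mM phosphate buffer pH 6.8, run 10 min at 37 °C, and stopped with 0.1 M Na₂CO₃.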

[2] = Inhibition of alpha-galactosidase (unknown origin) using p-nitrophenyl-alpha-D-galactopyranoside substrate incubated for 10 mins by UV spectrophotometry; details: for pIC50: read-out: IC50
Outline: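 α-Galactosidase (0.1 unit/ml) preincubated with compound 1 h at 37 °C. Substrate added in 200 mM sodium acetate buffer, reaction run 10 min at 37 °C, and stopped with 200 mM borate buffer pH 9.8.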

[3] = system: PBMC; assay: Immunosuppressive activity in human PBMC assessed as inhibition of cell proliferation using (methyl-3H)thymidine by mixed lymphocyte reaction assay; format: functional, cell-based
Outline: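 PBMCs at 1.2 × 10⁶ cells/ml in RPMI-1640 with 10% heat-inactivated FCS and antibiotics. 100 µl of each cell suspension mixed with 20 µl diluted compound and cultured 6 days at 37 °C, 5% CO₂. 1 µCi (methyl-³H)thymidine per well added for the last 18 h. Cells harvested on glass filters and cpm counted by liquid scintillation.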

[4] = system: B cell; assay: Immunosuppressive activity in CPG oligonucleotide-induced human B cells assessed as inhibition of IgG production by immune assay; format: functional, cell-based
Outline: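 Human B cells stimulated with CpG oligonucleotide and cultured with compound for 7 days at 37 °C, 5% CO₂. IgG concentration in supernatants then measured by immunoassay.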

[5] = molecular target: alpha-mannosidase (Canavalia ensiformis); assay: Inhibition of jack bean alpha-mannosidase using p-nitrophenyl-alpha-D-mannopyranoside substrate incubated for 10 mins by UV spectrophotometry
[6] = system: Jurkat; assay: Cytotoxicity against human Jurkat cells assessed as cell viability after 3 hrs by WST1 assay; format: functional, cell-based; details: 48 h, in the assay text read “after 48 hrs” for “after 3 hrs”
Outline: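 Jurkat cells in exponential growth seeded at 50 × 10³ per 200 µl complete medium, with compound dilution added (20 µl) and incubated 48 h at 37 °C, 5% CO₂. Untreated cells set maximum viability and 1% Triton X-100 (last 15 min) set minimum. After a further 3 h at 37 °C, optical density read at 450 nm.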

SMILES | pIC50 [1] | pIC50 [2] | pIC50 [4] | pIC50 [5] | IC50 [2] | IC50 [1] | pIC50 [3] | pIC50 [6]
CCCCCCCCN1C[C@@H](O)C(O)(CCO)[C@@H](O)C1 (stereo partly specified) |  |  | < 4.30 |  | Not Active | Not Active | < 5.00 | < 5.00
CCCCCCCCCCN1C[C@@H](O)C(O)(CCO)[C@@H](O)C1 (stereo partly specified) |  |  | 4.82 |  | Not Active | Not Active | < 5.00 | < 5.00
CCCCCCN1C[C@@H](O)C(O)(CCO)[C@@H](O)C1 (stereo partly specified) |  | 3.50 | < 4.30 | 3.74 |  | Not Active | < 5.00 | < 5.00
OCCC1(O)[C@H](O)CNC[C@@H]1O (stereo partly specified) | 3.38 |  | < 4.30 | 2.74 | Not Active |  | < 5.00 | < 5.00
CCCCN1C[C@@H](O)C(O)(CCO)[C@@H](O)C1 (stereo partly specified) | 3.44 | 3.78 | < 4.30 | 3.60 |  |  | < 5.00 | < 5.00

Now from value to molecule, other results behind:

pIC50 [1] | pIC50 [2] | pIC50 [4] | pIC50 [5] | IC50 [2] | IC50 [1] | SMILES | pIC50 [3] | pIC50 [6]
3.77 | 2.73 |  |  |  |  | OCCN1C[C@H](O)[C@@H](O)[C@H](O)[C@H]1CO [MIGLITOL] |  | 
3.60 |  | < 4.30 | 3.06 | Not Active |  | OCCN1C[C@@H](O)C(O)(CCO)[C@@H](O)C1 (stereo partly specified) | < 5.00 | < 5.00
